# Screens as filed in PubChem BioAssay.
# Rows were chosen to be rich in hits. Some 2.9% of all compounds tested hit in one or more screens of this group.
# hiPSC survival: increases survival of single human iPS cells; AID 602274; 360,000 compounds, 0.044% hits; survival enhancement, % at 20 µM; hiPSC single-cell survival, ATPlite luminescence; 100% = ROCK inhibitor wells, 0% = DMSO; in the data active means survival enhancement above about 18%;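 further: cells exposed to compounds for 16 hours before the ATP read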
# NR1D1 modulator: modulates human Rev-erb alpha binding to DNA | P20393 | 370,000 compounds, 0.79% hits | Rev-erbα–FITC-DNA binding, fluorescence polarization, 90 min | AID 1259318 | activity, % at 10 µM;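 active means activity above about 14%, limit read from the data; passing the limit was not always enough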
# Target sequence (P20393 whole entry, looked up): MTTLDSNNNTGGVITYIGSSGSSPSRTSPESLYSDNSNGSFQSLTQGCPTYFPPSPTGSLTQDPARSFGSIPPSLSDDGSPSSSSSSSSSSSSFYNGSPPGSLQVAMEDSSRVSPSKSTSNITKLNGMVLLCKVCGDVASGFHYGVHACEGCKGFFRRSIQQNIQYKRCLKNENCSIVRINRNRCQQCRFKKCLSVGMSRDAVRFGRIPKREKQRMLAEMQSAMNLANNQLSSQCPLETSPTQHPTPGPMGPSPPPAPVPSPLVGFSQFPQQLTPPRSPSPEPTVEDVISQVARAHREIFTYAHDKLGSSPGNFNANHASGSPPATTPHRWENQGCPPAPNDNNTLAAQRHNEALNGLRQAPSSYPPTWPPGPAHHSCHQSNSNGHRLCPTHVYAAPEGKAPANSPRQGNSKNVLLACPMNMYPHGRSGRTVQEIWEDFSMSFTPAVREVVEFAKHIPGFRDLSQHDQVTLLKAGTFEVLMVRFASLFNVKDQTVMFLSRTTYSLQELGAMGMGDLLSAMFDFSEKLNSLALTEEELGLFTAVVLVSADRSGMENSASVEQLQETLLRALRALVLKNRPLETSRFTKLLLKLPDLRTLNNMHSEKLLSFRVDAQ
# MIN6 prolif: induces beta-cell replication in MIN6 cells. AID 2380. MIN6 cells proliferation, ATPlite luminescence, 48 h; cells starved in 0.2% serum; 100% = growth in 10% serum. 330,000 compounds, 0.29% hits. proliferation, % at 10 µM;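 active means compounds whose signal lies at least 3.5 SD above the mean of all wells on their plate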
# PG9 Ab binder: small molecules binding HIV-1 gp120 antibody PG9. TR-FRET gp120-PG9 antibody binding. inhibition, % at 6.7 µM. 360,000 compounds, 0.43% hits. AID 624416; in the data active means inhibition above about 8.5%
# T cruzi inh: T. cruzi replication inhibition | AID 1885 | T. cruzi beta-gal in NIH3T3, luminescence, 90 h | 300,000 compounds, 1.4% hits | inhibition, % (concentration not given with the values);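 active means mean inhibition across valid replicates above about 55%, limit read from the data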;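 further: signal also drops with host cell toxicity which is not excluded here; higher percent means less beta-gal luminescence so fewer parasites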
#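 Incubation – ≥90 h infection period, 3 h prior cell attachment · System – NIH/3T3 fibroblasts plus reporter T. cruzi · Doses – compound pinned at 50 nL/well, DMSO · Read-out basis – percent inhibition of parasite-derived β-gal signal · Signal – luminescent β-galactosidase signal after 60 min lysis · Also added – 5000 T. cruzi trypomastigotes/well · Medium – Low-serum DMEM with 2% FBS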
# TAG inh: triacylglycerol accumulation inhibition; H9c2 cells, Nile Red lipid (TAG) fluorescence; cells loaded with 200 µM oleic acid; inhibition, % at 12.5 µM; 230,000 compounds, 0.66% hits; AID 651582;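 active means pattern-corrected inhibition of lipid staining of at least 50% with the nuclear-stain viability signal not falling by more than 50%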
# Hits are given with their value; n = inactive; u = inconclusive; x = no result given.
SMILES,hiPSC survival,NR1D1 modulator,MIN6 prolif,PG9 Ab binder,T cruzi inh,TAG inh
O=c1c2ccccc2sn1-c1ccc(S(=O)(=O)N2CCCC2)cc1,n,n,n,n,63,x
CCCOc1ccccc1OCC(=O)Nc1ccc(S(=O)(=O)N2CCCCC2)cc1,n,n,n,n,n,n
COc1ccccc1N=CC=C1OC(C)(C)C(C)(C)O1,n,n,n,n,59,n
CCn1c(=O)n(CC)c2cc(N3CCCC3)c(NC(=O)c3cc(Br)ccc3OC)cc21,x,n,n,n,64,x
Cn1ccsc1=NC(=O)c1ccc([N+](=O)[O-])o1,n,n,n,n,60,n
O=C(N/N=C/C(Br)=C\c1ccccc1)c1n[nH]c2c1CCC2,n,n,n,n,n,x
Clc1cccc(CNc2nc(-c3cccnc3)nc3ccccc23)c1,n,n,n,n,63,x
COc1ccc(C2=NNC(=Nc3cc(S(=O)(=O)N(C)C)ccc3C)SC2)c(OC)c1,n,n,n,n,72,n
Nc1ccc(N2C(=O)c3ccccc3C2=O)c(Cl)c1,n,n,n,n,x,n
Cc1cccc(-c2cnc(C(O)c3ccc(Cl)cc3C)[nH]2)c1 (centres undefined),n,n,x,n,x,n
COCCCNCCCOc1ccc(C(C)(C)c2ccccc2)cc1,n,n,n,n,57.8,x
CCCCn1c(N)c(N(CCC(C)C)C(=O)c2ccc([N+](=O)[O-])s2)c(=O)[nH]c1=O,n,n,n,n,64,n
Clc1cccc(OCCN2CCOCC2)c1,n,n,n,n,n,x
O=C(c1ccco1)N1CCN(C(c2ccc(Cl)cc2)c2nnnn2Cc2ccccc2)CC1 (centres undefined),n,n,n,n,n,n
Cc1onc(-c2c(F)cccc2Cl)c1C(=O)ONC(=O)c1ccccc1,n,n,n,n,n,n
Cc1nn2c(N3CCN(C)CC3)cc(C(C)(C)C)nc2c1-c1ccccc1,n,n,n,n,67,n
CCOC(=O)N1CCN(S(=O)(=O)c2ccc(C(=O)N(CCN(C)C)c3nc4ccc(Cl)cc4s3)cc2)CC1,n,n,n,n,75.6,n
CC(C)NCC(O)COCCOc1ccc(C(C)(C)C)cc1 (centres undefined),n,n,n,n,n,n
Cc1cccc(Nc2nc(N)nc(CCl)n2)c1C,n,n,n,n,n,80
c1ccc(/N=C2\N=C(Nc3ccccn3)c3ccccc32)nc1,n,n,n,n,65,51
CCOC(=O)C1=C(C)N=C2c3ccccc3C(=O)C2C1c1ccc(Cl)cc1 (centres undefined),n,n,n,n,61,x
COc1ccc(-c2cc(C#N)nc(N3CCNCC3)n2)cc1,n,n,n,n,57.5,x
COc1ccc(C2CC(=O)c3c(C)nc(N4CCN(Cc5ccccc5)CC4)nc3C2)cc1OC (centres undefined),n,n,n,n,55,n
O=c1c2ccccc2sn1-c1ccccc1,n,n,n,n,65,n
CCOC(=O)CC(/C(C)=N\O)c1ccccc1 (centres undefined),n,n,n,n,n,x
SMILES,hiPSC survival,NR1D1 modulator,MIN6 prolif,PG9 Ab binder,T cruzi inh,TAG inh
CN(Cc1ccccc1)Cc1c[nH]c2ccccc12,n,n,n,n,55.3,n
COc1ccc(-c2c(C)oc3c(CN4CCOCC4)c(O)ccc3c2=O)cc1OC,n,n,n,n,n,x
Cc1ccc(S(=O)(=O)Nc2cccc3cccnc23)cc1,n,n,n,n,n,n
N/C(=N\OC(=O)COc1ccc2ccccc2c1Br)c1ccncc1,x,x,n,x,56,x
CCN1C(=O)C(CC(=O)Nc2ccc(Br)cc2)N(CCCc2ccccc2)C1=S (centres undefined),n,n,n,n,56,n
CCN(CC1CCCN(CCc2cccc(OC)c2)C1)C(=O)c1ccc(COC)o1 (centres undefined),n,n,n,n,77,n
O=S(=O)(Nc1ccc(-c2csc(-c3ccccc3)n2)cc1)c1ccccc1,n,n,n,n,n,n
O=C(NCc1ccccc1F)C1CCCN(S(=O)(=O)c2ccc(-n3cnnn3)cc2)C1 (centres undefined),n,n,n,n,n,x
CCCc1cc(=O)oc2cc(OCC(=O)NC(Cc3c[nH]c4ccc(O)cc34)C(=O)O)c(Cl)cc12 (centres undefined),n,n,n,n,n,x
CCN(CC)S(=O)(=O)c1ccc2oc(C(=O)NC3CCCc4ccccc43)c(C)c2c1 (centres undefined),n,n,n,n,81,x
Cc1ccc(C)c(N=Nc2ccc(O)c3ncccc23)c1,n,n,n,n,n,108
Cc1ccc(C)c(S(=O)(=O)NC(C)C(=O)Nc2ccc(-c3nc4ccccc4s3)cc2)c1 (centres undefined),n,n,n,n,n,n
COc1cccc(Nc2nc(N)nc(CCl)n2)c1,n,n,n,n,69,n
CNCCCCOc1ccc(C(C)(C)C)cc1Cl,n,n,n,n,59,n
CCOc1ccccc1CN1CCN(Cc2ccc(C)o2)CC1CCO (centres undefined),n,n,n,n,n,x
Cc1ccc(C2=NN3C(C2)c2ccccc2OC32C(=O)Nc3ccccc32)cc1 (centres undefined),n,n,n,n,n,n
CCCCCOc1ccc(N2C(=O)CC(N(O)c3ccccc3)C2=O)cc1 (centres undefined),n,n,n,n,n,n
NNC(=S)NC1CCS(=O)(=O)C1 (centres undefined),n,n,n,n,n,n
O=C(COC(=O)Cn1cnc2ccccc21)Nc1cccc([N+](=O)[O-])c1,n,n,n,n,n,n
O=[N+]([O-])c1ccc(S(=O)(=O)Nc2ccc(-c3csc(-c4ccccc4)n3)cc2)cc1,x,n,n,n,66,x
O=C(c1cc(-c2ccncc2)nc2ccc(Br)cc12)N1CCN(c2ccccn2)CC1,n,n,n,n,u,n
O=C1NC(=O)C(c2cn(-c3ccccc3)nc2-c2ccc(F)cc2)N1 (centres undefined),n,n,n,n,n,n
N#CCC[C@@H]1CC[C@]2(CCCN(C(=O)C3CCCCC3)C2)O1,x,n,x,x,x,x
CCN1CCN(Cc2cccc(Oc3ccccc3)c2)CC1,n,n,n,x,59,x
CC1CCN(CC(O)COCCC23CC4CC(CC(C4)C2)C3)CC1 (centres undefined),n,n,n,n,61,x
COc1cc2ccccc2cc1C(=O)Nc1ccc(C)cc1,n,n,n,n,n,x
O=C(CCNC(=O)c1ccccc1Cl)Nc1ccc(Cl)c(C(F)(F)F)c1,n,n,n,n,n,x
